Source: PubChem BioAssay (The Scripps Research Institute Molecular Screening Center)
Compounds with a hit are over-represented: about 1.3% of the library has one in this group of screens.
PAD4 inh – blocks human protein arginine deiminase 4. recombinant PAD4, RCA probe fluorescence polarization. inhibition, % at 6.36 µM. 330,000 tested, 0.41% active. AID 485272;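 active means percent inhibition above a cutoff equal to the mean of all tested compounds plus 3 SD, cut at about 15% in these data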
Fam108B inh – counter-screen for RBBP9 inhibitors: inhibitors of mouse Fam108B; recombinant Fam108B, FP-Rh probe fluorescence polarization; inhibition, % at 9.51 µM; 300,000 tested, 0.33% active;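 active means inhibition above the screen mean inhibition plus 3 SD, computed separately per campaign, cut at about 18% in these data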;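 further: inhibitors lower polarization as less probe binds the enzyme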
LYPLA2 inh – LYPLA2 (human) inhibition in PME1 counter-screen. inhibition, % at 5.9 µM. 320,000 tested, 0.38% active. AID 2177. recombinant LYPLA2, FP-Rh probe fluorescence polarization;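 active means inhibition above the screen-wide mean plus 3 SD, limit set per campaign, cut at about 26% in these data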
PME-1 primary – blocks human protein phosphatase methylesterase 1. Q9Y570. recombinant PME-1, FP-Rh probe fluorescence polarization. inhibition, % at 5.9 µM. 320,000 tested, 0.53% active;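 active means inhibition above the campaign mean of all compounds plus 3 SD, cut at about 26% in these data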;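 further: competitive labeling of PME-1 active site by serine hydrolase directed probe; inhibitors block probe labeling so polarization falls and inhibition rises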
LYPLA1 inh – counter-screen for PME1 inhibitors: inhibitors of human LYPLA1. O75608. recombinant LYPLA1, FP-Rh probe fluorescence polarization. inhibition, % at 5.9 µM. 320,000 tested, 0.16% active;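 active means inhibition above the mean of all tested compounds plus 3 SD, set per campaign, cut at about 14% in these data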;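 further: inhibitors block serine hydrolase probe labeling of LYPLA1 so polarization falls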
RBBP9 inhibitor – inhibitors of human serine hydrolase RBBP9; O75884; recombinant RBBP9, FP-Rh probe fluorescence polarization; inhibition, % at 7.94 µM; 220,000 tested, 0.2% active; AID 1515;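 active means inhibition above the campaign mean of all tested compounds plus 3 SD, cut at about 14% in these data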
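System: RBBP9 protein / Buffer or medium: Tris/NaCl buffer pH 8.0 with 0.1% Pluronic / Probe or stimulus: Serine-hydrolase probe FP-Rh, 375 nM pre-mixing / Dosing: 7.94 µM single dose, 0.794% DMSO / Times: enzyme-compound preincubation 30 min, then probe labeling 45 min, 25 °C / Technique: fluorescence polarization (mP), excitation 525 nm, emission 598 nm / Replication: singlicate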
LYPLA2 conf – LYPLA2 (human) inhibition, confirmation counter-screen; shares compounds with LYPLA2 inh; recombinant LYPLA2, FP-Rh probe fluorescence polarization; inhibition, % at 5.9 µM; 1,100 tested, 72% active;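 active means mean inhibition across replicates above the hit cutoff set in the primary screen, cut at about 26% in these data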;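 further: blocked labeling of the enzyme by serine hydrolase FP-Rh probe lowers polarization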
PAD4 confirm – PAD4 (human) inhibition, confirmed; inhibition, % at 6.36 µM; recombinant PAD4, RCA probe fluorescence polarization; AID 488796; 1,200 tested, 28% active; shares compounds with PAD4 inh;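 active means mean inhibition across replicates above the hit cutoff set by the earlier primary screen, cut at about 15% in these data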;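 further: inhibitors block active-site labeling by the probe so polarization falls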
Of the large screens only hits and unclear results are named; the others gave an inactive call (follow-up assays come after a bar, where shown).

CCO[C@@H]1OC(C(=O)N2CCOCC2)=C[C@H](C(C)(C)C)[C@H]1CCCO	none (no result: RBBP9 inhibitor)
O=C1CCCN1CCCNc1ncnc2c1cnn2-c1ccc(Cl)cc1	LYPLA2 inh 30.3 | LYPLA2 conf 29.4
COc1cc(/C=C2\SC(=O)N(CC(=O)Nc3ccccc3F)C2=O)cc(Cl)c1O	LYPLA2 inh 50.9 (no result: RBBP9 inhibitor) | LYPLA2 conf 60.9
O=C(NNc1c2ccccc2nc2ccccc12)c1ccccc1Cl	none (no result: RBBP9 inhibitor)
CN(C)S(=O)(=O)c1ccc(C(=O)OCC2COC(C)(C)O2)cc1 (configuration not stated)	none (no result: RBBP9 inhibitor)
COc1ccccc1C(=O)C1CCCN(C(=O)c2ccc3c(c2)OCCO3)C1 (configuration not stated)	LYPLA2 inh 43 | LYPLA2 conf inactive
O=C(COC(=O)c1cnc(Cl)c(Cl)c1)NC1CC1	none (no result: Fam108B inh, LYPLA2 inh, PME-1 primary, LYPLA1 inh, RBBP9 inhibitor)
COc1ccc(/C=C2\Sc3ccc(C(=O)NCc4cccnc4)cc3N(C)C2=O)cc1OC	LYPLA2 inh 27.5 | LYPLA2 conf inactive
Cn1c(SCC(=O)Nc2ccc3cn[nH]c3c2)nnc1-c1cccs1	LYPLA2 inh 29 | LYPLA2 conf inactive
CCOC(=O)c1c(NC(=O)CN2C(=O)NC(C)(c3ccc(Cl)cc3)C2=O)sc(C(=O)NC)c1C (configuration not stated)	LYPLA2 inh 41 | LYPLA2 conf 34
COc1ccc(NC(C)=O)cc1S(=O)(=O)NCCc1ccccn1	none (no result: Fam108B inh, RBBP9 inhibitor)
COCC1CCCCN1C(=O)c1cccc(OC2CCN(S(C)(=O)=O)CC2)c1 (configuration not stated)	none (no result: RBBP9 inhibitor)
Cc1cc(C)c2c(=O)cc(C(=O)NCc3ccccc3)oc2c1	none (no result: RBBP9 inhibitor)
CCc1c(C)sc(NC(=O)Cn2nc(C)c([N+](=O)[O-])c2C)c1C(N)=O	none
Cc1cc(F)ccc1NCc1cc2c(cc1[N+](=O)[O-])OCO2	LYPLA2 inh 27 | LYPLA2 conf inactive
CC(OC(=O)C12CC3CC(CC(O)(C3)C1)C2)C(N)=O (configuration not stated)	none
Cn1c(-c2ccc(F)cc2)cnc1NCc1cc2c(cc1[N+](=O)[O-])OCO2	LYPLA2 inh 42 | LYPLA2 conf 44
CC(=O)Nc1ccc(NC(=O)Cn2c(=O)n(-c3ccccc3)c(=O)c3oc4ccccc4c32)cc1	none
CN(C)S(=O)(=O)c1cccc(NC(=O)CSc2ncnc3ccccc23)c1	PAD4 inh 15 | PAD4 confirm inactive
Cn1c(-c2ccccc2)cnc1NCc1cc2c(cc1[N+](=O)[O-])OCO2	LYPLA2 inh 29 | LYPLA2 conf 41
Cc1cc(=O)oc2c(C)c(OCC(=O)N3CCN(C(=O)C4COc5ccccc5O4)CC3)ccc12 (configuration not stated)	LYPLA2 inh 38 (no result: RBBP9 inhibitor) | LYPLA2 conf 36
O=C1CC(N2CCN(c3cccc(C(F)(F)F)c3)CC2)C(=O)N1c1ccc(F)cc1 (configuration not stated)	LYPLA2 inh 55.0 | LYPLA2 conf 48.7
C=CCN(c1ccc(C(=O)NCCCn2ccnc2)cc1)S(C)(=O)=O	none (no result: RBBP9 inhibitor)
COc1cccc(/C=C2/CN(C)CC3=C2OC(N)=C(C#N)C3c2cccc(OC)c2)c1 (configuration not stated)	PAD4 inh 61 | PAD4 confirm inactive
CCN(CC(=O)NCc1ccc(Cl)cc1)C(=O)COc1cccc(C(F)(F)F)c1	none (no result: RBBP9 inhibitor)
Cn1c(-c2ccc(Cl)cc2)cnc1NCc1cc2c(cc1[N+](=O)[O-])OCO2	LYPLA2 inh 51 | LYPLA2 conf 49
COC(=O)c1cccc(S(=O)(=O)N2CCC(NC(=O)Nc3cccc(F)c3)CC2)c1	none
CCN1C(=O)S/C(=C/c2ccc(Oc3ccc([N+](=O)[O-])cn3)c(OC)c2)C1=O	LYPLA2 inh 32.0 | LYPLA2 conf 40.8
Cn1c(=O)c2ccccc2n(Cc2ccccc2Cl)c1=O	none (no result: RBBP9 inhibitor)
Cc1ccc(C(=O)CNc2cc(C)ccc2C)cc1	none (no result: RBBP9 inhibitor)
